Screening data: PubChem, several laboratories
Sampled rows, rich in hits. Any-hit rate of the full collection: about 1.6%.
Wee1 degr inh: Wee1 degradation inhibitors, primary screen, cell-based, HeLa, Wee1K328M-luciferase, luminescence; Wee1-like protein kinase (Homo sapiens), P30291; AID 1321, 2008; hit rate 1.2% among 220,000; reporter increase, % at 5 µM; HeLa Luc-Wee1K328M stability; 100% = proteasome inhibitor MG132 effect;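 active = activation above the mean of all tested compounds plus 3 SD, set per screening run, cut at about 8.8% in these data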;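 note: cells exposed to compound for 20 h before luminescence read; 0% = DMSO alone and 100% = MG132 at 30 µM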
Pf gamet viab: late stage P. falciparum gametocyte viability inhibitors, primary screen, ATP luminescence, HTS. inhibition, % at 10.9 µM. hit rate 0.065% among 150,000. P. falciparum stage V gametocytes, 24 h. AID 743093, 2013;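 active = inhibition above the mean plus 3 SD of compounds within the control limits, set per campaign, cut at about 38% in these data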;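 note: 0% = DMSO wells and 100% = medium only without gametocytes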
TNF necrop inh: inhibitors of TNF-alpha triggered necroptosis, primary screen, cell-based, Jurkat FADD-/-, single concentration | Jurkat FADD-/- TNF necroptosis rescue, ATP luminescence, 24 h; 0 = TNF only, 100 = no-TNF cells | activation (protection from cell death), % at 10 µM | hit rate 0.068% among 220,000;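 active = activation, meaning protection from cell death, of at least 50% relative to plate controls; inactive = activation below 50%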;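 note: necroptosis triggered by 40 ng/mL TNF-alpha added together with compound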
MDM2 E3 inh: MDM2-luciferase reporter signal enhancers, primary screen, MDM2 E3 ligase inhibitor project, cell-based, luminescence, 1536-well; E3 ubiquitin-protein ligase Mdm2 (Homo sapiens), Q00987; cell-based MDM2 ubiquitination luciferase reporter, 2 h; 0 = plate control, 100 = twice control, blank-subtracted; signal enhancement, % at 5 µM; hit rate 0.11% among 210,000; AID 1230, 2008;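 active = signal enhancement of 30% or more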;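 note: luminescence tracks abundance of the self-degrading MDM2-luciferase fusion protein; higher signal means inhibition of MDM2 E3 ligase activity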
Target sequence (Q00987 whole entry, looked up, the tested form may be a part): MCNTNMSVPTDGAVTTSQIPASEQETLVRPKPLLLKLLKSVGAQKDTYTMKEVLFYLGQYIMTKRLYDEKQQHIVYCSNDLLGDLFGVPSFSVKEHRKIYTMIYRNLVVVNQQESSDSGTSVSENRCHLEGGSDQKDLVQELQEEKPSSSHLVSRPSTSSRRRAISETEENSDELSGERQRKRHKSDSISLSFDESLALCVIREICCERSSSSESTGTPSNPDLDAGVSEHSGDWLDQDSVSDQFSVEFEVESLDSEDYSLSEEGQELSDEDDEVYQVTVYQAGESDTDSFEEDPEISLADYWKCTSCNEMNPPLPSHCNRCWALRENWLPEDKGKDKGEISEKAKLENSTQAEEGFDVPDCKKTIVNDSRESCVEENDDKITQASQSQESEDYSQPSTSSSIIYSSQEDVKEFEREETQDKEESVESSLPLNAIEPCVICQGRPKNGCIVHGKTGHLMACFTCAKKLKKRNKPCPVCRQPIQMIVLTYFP
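Assay system: mammalian cells stably expressing self-ubiquitinating, self-degrading MDM2 E3–luciferase fusion. Quantity: 2000 cells in each well. Medium: DMEM culture medium. Compound dosing: single-point 5 µM. Timing: cell settling 4 h, compound treatment 2 h, both 37 °C. Technique: luciferase luminescence. Read-out basis: percent signal gain over controls, blank-subtracted. Benchmarks: plate controls and plate blanks.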
zVAD death inh: inhibitors of zVAD-triggered necroptosis, primary screen, L929 cells | L929 zVAD necroptosis rescue, ATP luminescence, 24 h; with zVAD 60 µM | viability rescue, % at 10 µM | hit rate 0.38% among 220,000 | AID 1377, 2008;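 active = activation, scaled between plate controls, above about 75%, limit read from the data; inactive = activation under that limit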;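 note: 0% = zVAD with DMSO and 100% = DMSO alone without zVAD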
zVAD necrop conf: inhibitors of zVAD-triggered necroptosis in L929, confirmation, L929 cells, duplicate runs; activation (protection from necroptosis), % at 10 µM; hit rate 16% among 760; L929 zVAD-induced necroptosis rescue, ATP luminescence, 24 h; shares compounds with zVAD death inh;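 active = mean protection from necroptosis of at least 50% over duplicate tests; inactive = mean protection below 50%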;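 note: 0% = cells with zVAD alone and 100% = vehicle cells without zVAD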
An asterisk follows results filed as active; x = no result shown.

SMILES	Wee1 degr inh	Pf gamet viab	TNF necrop inh	MDM2 E3 inh	zVAD death inh	zVAD necrop conf
O=C(CN1C(=O)C2C3CCC(C3)C2C1=O)N1CCN(Cc2ccccc2)CC1 (centres undefined)	-3	-14	1	-12	6	x
CC12CCC(C(=O)Nc3ccc(SC(F)F)cc3)(CC1=O)C2(C)C (centres undefined)	-1	x	0	-21	0	x
C=C(C)COc1ccc(-c2[nH]ncc2Oc2ccccc2OC)c(O)c1	-1	3	1	10	1	x
CC(=O)C1=C(O)C(=O)N(c2nccs2)C1c1ccc(F)cc1 (centres undefined)	-2	x	-1	-1	x	x
Nc1cc(=O)[nH]c(=S)n1-c1ccccc1	1	x	0	3	0	x
COc1ccc(/C=N/Nc2nc3ccccc3o2)cc1O	2	-21	18	-42	86*	49
Cc1ccc(-c2nnc(SCC(=O)N3CCCC3)o2)cc1	-1	x	-4	-2	0	x
CCCn1nnnc1NCc1cccc(OC)c1OCC	x	-21	x	x	x	x
O=C(O)c1cc(-c2c[nH]c3ccccc23)nc2ccc3ccccc3c12	-3	-5	0	-21	1	x
NC(=S)Nc1cccc2cc3ccccc3cc12	-2	-5	-12	-29	0	x
O=C(CSc1nnnn1-c1ccc(O)cc1)Nc1cccc(S(=O)(=O)N2CCCC2)c1	3	18	2	-9	88*	89*
CC1(C)Cc2c(C#N)c(NCCN3CCOCC3)nc(-c3ccco3)c2CO1	3	5	2	2	0	x
O=C(Nc1ccc(S(=O)(=O)N2CCC(C(=O)NC3CCCCC3)CC2)cc1)c1ccco1	-1	10	13	-6	1	x
CC(=O)c1cc2c(C)cc(=O)oc2cc1O	-1	x	2	-10	0	x
CCCCc1[nH]c(=O)c(C#N)c2c1CSC(C)(C)C2	0	x	-2	-12	75*	34
CC(=O)N(c1ccccc1)C1CCCC1	6	4	1	-9	0	x
Cn1nc(N)c2c(-c3ccc(Cl)cc3)c(C#N)c(N)nc21	-1	-2	2	-10	81*	37
Cc1ccc(OCCN2C(=O)C(=O)c3cc(C)ccc32)cc1	-3	2	-4	2	-2	x
Cc1ccnc(NC(=O)Nc2ccc3c(c2)OCO3)c1	8	13	1	5	85*	2
Nc1c(C(=O)NCC2CCCO2)c2nc3ccccc3nc2n1-c1ccccc1 (centres undefined)	1	2	-9	-9	86*	33
CC(=O)c1c(C)[nH]c(C(=O)OCc2ccccc2)c1C	1	-24	0	-13	71	x
O=[N+]([O-])c1cc(-c2nnc(Nc3ccccc3)c3ccccc23)ccc1N1CCOCC1	-1	-2	1	-5	98*	36
Nc1cccc(NC(=O)CN2CCOCC2)c1	x	-21	x	x	x	x
CCOc1cc(C2C(C#N)=C(N)Oc3n[nH]c(-c4ccncc4)c32)cc([N+](=O)[O-])c1O (centres undefined)	1	5	3	-16	2	x
Cc1cc(N)n2ncc(-c3ccc(F)cc3)c2n1	-2	x	-4	-3	79*	43
SMILES	Wee1 degr inh	Pf gamet viab	TNF necrop inh	MDM2 E3 inh	zVAD death inh	zVAD necrop conf
COc1ccc(CCNC(=O)C/C(C)=N/NC(=O)C(c2ccccc2)c2ccccc2)cc1OC	4	-12	36	-8	80*	10
O=C(Nc1ccc2c(c1)OCO2)c1noc2c1CCCCC2	10*	x	2	-8	80*	7
O=c1cc(N2CCN(c3cccc(Cl)c3)CC2)[nH]c(=O)n1C1CCCCC1	0	x	32	-12	81*	44
Cc1[nH]c2ccccc2c1/C=N/Nc1ccccn1	5	4	35	-12	79*	85*
CC1CCN(C(=O)C(Cc2ccccc2)NS(=O)(=O)c2ccc3c(c2)oc(=O)n3C)CC1 (centres undefined)	3	x	0	-14	-1	x
Cc1[nH]nc2c1C(c1c[nH]c3ccccc13)C(C#N)=C(N)O2 (centres undefined)	2	-1	-5	-5	77*	37
